Rows were chosen to be rich in hits. Some 3.1% of all compounds tested hit in one or more screens of this group.
hERG protect: hERG (human) protection from proarrhythmic block; Q12809; CHO-hERG, FluxOR thallium flux, dofetilide IC70 present; activation (rescue from dofetilide block), less the hit threshold, % at 10 µM; 310,000 tested, 0.51% active;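 active = activation above the mean of controls blocked by dofetilide plus 5 SD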;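 also: thallium influx through hERG after potassium depolarization seen as dye fluorescence rise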
KCNK9 inh: blocks the human KCNK9 two-pore domain potassium channel. Q9NPC2. 310,000 tested, 1.2% active. B-score at 10 µM. HEK293 KCNK9, FluxOR thallium flux fluorescence; active compounds read low;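 active = ratio B-score over 3 SD below the library mean, with starting fluorescence within 5 SD of its mean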;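 also: negative B-score means less thallium flux so channel inhibition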
KCNK3 block: human KCNK3 channel inhibition, primary screen. CHO-KCNK3 thallium flux, FluxOR fluorescence; active compounds read low. O14649. AID 602410. B-score at 10 µM. 340,000 tested, 0.84% active;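 active = B-score under library mean minus 4 SD, starting fluorescence ratio at most library mean plus 5 SD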;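 also: more negative B-score means stronger inhibition of thallium flux through KCNK3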
KCNQ1 inh: human KCNQ1 channel inhibition | P51787 | CHO-K1 KCNQ1, FluxOR thallium flux fluorescence; active compounds read high | B-score at 10 µM | 310,000 tested, 1.3% active | AID 2642;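 active = compounds whose thallium flux B-score, printed positive for inhibition, exceeds three library SD while starting fluorescence stays within three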;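 also: channel opened by potassium depolarization with thallium stimulus after 20 min compound exposure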
KCNQ1 act: potentiators or activators of human KCNQ1 potassium channel. CHO-K1 KCNQ1, thallium flux FluxOR fluorescence; active compounds read high. B-score at 10 µM. 310,000 tested, 0.35% active. AID 2648;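 active = fluorescence ratio B-score, a plate-corrected score, at least three library SD, with initial intensity B-score within 5 SD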
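Assay system: stable KCNQ1 CHO-K1 line; medium: assay buffer, equal DMSO in all wells; timing: 90 min dye loading and 20 min compound exposure, both at room temperature; technique: kinetic FluxOR thallium fluorescence, 10-s 1-Hz baseline, 110-s post-stimulus read; read-out basis: B score of baseline-normalized fluorescence ratio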
KCNK9 inh conf: confirmation of human KCNK9 potassium channel inhibitors; inhibition, % at 10 µM; HEK293 KCNK9 cells, FluxOR thallium flux fluorescence; 4,900 tested, 43% active; shares compounds with KCNK9 inh; AID 492992;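 active = thallium signal inhibited by more than 5 SD of the compound-free buffer control wells, on both duplicate plates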;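 also: 0% = assay buffer control wells without compound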
Kir2-1 spec: tests whether KCNK9 modulators also affect mouse Kir2.1; 4,900 tested, 4% active; inhibition, % at 10 µM; Kir2.1 cells, FluxOR thallium flux fluorescence; AID 492993; shares compounds with KCNK9 inh;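 active = thallium signal drop more than 5 SD beyond the mean of the no-compound control wells, seen in both duplicate plates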;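 also: signal is fluorescence rise after thallium addition divided by baseline fluorescence; plate controls were assay buffer only for no effect and full block by chlorpromazine control for full effect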
KCNK9 uninduced: second counter-screen for KCNK9 modulators: effect in non-induced cells. inhibition, % at 10 µM. 4,900 tested, 40% active. non-induced KCNK9-HEK293, FluxOR thallium flux. shares compounds with KCNK9 inh;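 active = thallium signal drop beyond 5 SD of the untreated control mean, on both duplicate plates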;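 also: plate controls were buffer only IC0 wells for no effect and SID17386958 at its maximal inhibitory level for full effect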
KCNK3 inh conf: confirmation of human KCNK3 two-pore domain potassium channel inhibitors; shares compounds with KCNK3 block; CHO-KCNK3 thallium flux, FluxOR fluorescence; 0% buffer, 100% carvedilol maximal block; ratio percent of control, % at 10 µM; 2,400 tested, 99% active; AID 651638;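 active = ratio percent of control, averaged over triplicates, above buffer control mean plus 5 SD, cut at about 64% in these data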;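 also: ratio is the fluorescence rise from min to max over baseline after thallium stimulus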
KCNK3 noninduced: counter-screen for KCNK3 inhibitors: effect in non-induced cells. shares compounds with KCNK3 block. non-induced KCNK3 parental cells, FluxOR thallium flux; active compounds read low. thallium flux ratio (lower = more inhibition) at 10 µM. 2,400 tested, 40% active. AID 651747;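 active = thallium flux ratio, averaged over three wells, more than 5 SD below the buffer control mean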;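 also: host cells are CHO cells without KCNK3 induction; ratio is peak minus trough fluorescence over baseline then normalized to buffer controls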
Active calls of the source: *; i = inactive; . = no result given.

SMILES | hERG protect | KCNK9 inh | KCNK3 block | KCNQ1 inh | KCNQ1 act | KCNK9 inh conf | Kir2-1 spec | KCNK9 uninduced | KCNK3 inh conf | KCNK3 noninduced
CC1CCN(C(=O)Nc2ccc3nsnc3c2)CC1 | -2.2 | i | i | i | i | . | . | . | . | .
Cc1cn(C2OC(COC(=O)c3ccccc3)C(OC(=O)c3ccccc3)C2OC(=O)c2ccccc2)c(=O)[nH]c1=O (stereo not given) | -17.4 | -10.3* | -11* | i | i | 37.5%* | i | 34.5%* | 103.0* | 0.16*
CCOC(=O)COc1c(OC)cc(Cl)cc1C1Nc2ccccc2C(=O)N1c1cccc(C)c1 (stereo not given) | -12.4 | -9.07* | -9.71* | i | i | 47.5%* | i | 37.5%* | 111.3* | i
CC(C)=CCC/C(C)=C/COc1ccc2ccc(=O)oc2c1 | -6.9 | -19.3* | -9.2* | i | i | 68.5%* | i | 46.5%* | 93.0* | i
O=C(Nc1cccc(-c2cn3cccnc3n2)c1)c1ccc(Br)o1 | -13.1 | -8.67* | -9.57* | i | i | 40.5%* | i | i | 95.3* | i
Cc1ccc(NC(=O)C(=O)NCCc2c[nH]c3ccccc23)c(C)c1 | -13.2 | i | i | i | i | . | . | . | . | .
CCOc1ccccc1C(=O)Nc1cccc(-c2nnc(-c3ccccc3)o2)c1 | -14.4 | -15.5* | -9.49* | i | i | 45.0%* | i | 28.5%* | 107.3* | i
C=C(C)COc1ccc(-c2ncnc(C(F)(F)F)c2-c2ccc(OC)cc2)c(O)c1 | -6.3 | i | -9.24* | i | i | i | i | i | 109.0* | 0.15*
Clc1cccc(CN2CCCCCC2)c1 | -5.3 | i | i | i | i | . | . | . | . | .
COc1ccc(CC(=O)Nc2ccc(C)c(S(=O)(=O)N3CCCCCC3)c2)cc1 | . | . | i | . | . | . | . | . | . | .
COc1ccc(C(=O)OC(C(=O)c2ccccc2)c2ccccc2)cc1 (stereo not given) | -4.1 | -18.6* | -9.6* | i | i | 77.0%* | i | 46.5%* | 115.3* | i
CCCCC1(c2ccc(F)cc2)NC(=O)N(CC(=O)Nc2ccc(N3CCOCC3)cc2)C1=O (stereo not given) | . | . | i | . | . | . | . | . | . | .
O=C(Nc1nc2c(s1)CCCC2)c1nn(Cc2ccccc2)c(=O)c2ccccc12 | -7.0 | -13.9* | -8.96* | i | i | 72.5%* | i | i | 100.7* | i
Cc1ccc(C)c(-c2csc(N/N=C/c3ccco3)n2)c1 | -6.8 | -8.92* | -11.3* | i | i | 38.5%* | i | 27.0%* | 114.7* | 0.157*
CC(C)CN(Cc1cc(=O)oc2cc(-c3ccccc3)c(O)cc12)CC(C)C | -21.8 | -10.3* | i | 11* | i | 53.0%* | i | 27.0%* | 145.7* | 0.088*
CC(C)(C)c1ccc(C(=O)N2CCCC2c2cccs2)cc1 (stereo not given) | -10.7 | i | i | i | i | i | i | i | . | .
CCOC(=O)CN(C(=O)COc1nc(-c2ccccc2)cc(C)c1C#N)c1ccccc1 | -9.7 | i | i | i | i | . | . | . | . | .
Cc1c(C(=O)N2CC(C)OC(C)C2)oc2ccccc12 (stereo not given) | -8.0 | i | i | i | i | . | . | . | . | .
CC(C)=CCOc1ccc2ccc(=O)oc2c1 | -5.6 | -11.6* | -9.25* | i | i | 37.0%* | i | 34.5%* | 118.7* | i
Cc1ccc(S(=O)(=O)N(C)C)cc1NC(=O)c1cc(C(C)(C)C)nn1Cc1ccccc1 | -5.4 | -16.1* | -12.4* | i | i | 39.5%* | i | 33.0%* | 128.0* | 0.136*
COc1ccc(COc2ccc3ccc(=O)oc3c2)cc1 | -5.5 | -11.8* | -10.2* | i | i | 46.5%* | i | 31.5%* | 115.3* | i
O=C(Nc1cccc(NC(=O)c2cccs2)c1)c1ccc(Br)o1 | -12.3 | -16.2* | -10.1* | i | i | 62.0%* | i | i | 99.0* | i
Cc1cc(C)c(OCCCNCc2ccccc2)c(Br)c1 | -13.8 | i | i | i | i | . | . | . | . | .
CCNC(=O)CNC(=O)c1nn(Cc2ccccc2)c(=O)c2ccccc12 | 1.9 | -10.3* | -13* | i | i | 60.0%* | i | 23.5%* | 102.0* | i
COc1ccc(C2CC(c3ccc4ccccc4c3)=NN2C(=O)CNC2CCCCC2)cc1 (stereo not given) | -29.5 | -8.9* | -10.6* | i | i | 44.5%* | i | 29.5%* | 132.7* | i
SMILES | hERG protect | KCNK9 inh | KCNK3 block | KCNQ1 inh | KCNQ1 act | KCNK9 inh conf | Kir2-1 spec | KCNK9 uninduced | KCNK3 inh conf | KCNK3 noninduced
CCOC(=O)c1c(C)n(-c2ccccc2)c2ccc(OCCN(C)C)cc12 | -4.1 | i | i | i | i | . | . | . | . | .
COc1ccc(CNC(=O)/C(C#N)=C2\N=C(NC(=O)c3cccs3)c3ccccc32)cc1 | -8.5 | i | i | i | i | i | i | i | . | .
Cc1cccc(Oc2nc(CN3CCOCC3)nc3sc4c(c23)CCCC4)c1 | -16.0 | i | i | i | i | i | i | i | . | .
CC(=O)c1cccc(NC(=O)C2C(c3ccccc3)C2(Cl)Cl)c1 (stereo not given) | -10.3 | i | i | i | i | . | . | . | . | .
COc1cccc(-c2nc(CS(=O)(=O)CC(=O)NCC(C)c3ccccc3)c(C)o2)c1 (stereo not given) | -11.8 | i | i | i | i | i | i | i | . | .
COC(=O)C1C2CCCCC1C(=O)O2 (stereo not given) | . | . | i | . | . | . | . | . | . | .
CCCNC(=O)c1onc(CSc2ccc(Cl)cc2)c1C(=O)NCC1CC1 | -10.2 | i | i | i | i | i | i | i | . | .
Cc1cccn(Cc2c(F)cccc2Cl)c1=O | -3.9 | i | i | i | i | . | . | . | . | .
CCOC(=O)COc1c(OC)cc(Cl)cc1C1Nc2ccccc2C(=O)N1c1ccccc1 (stereo not given) | -5.7 | -10.5* | -11.3* | i | i | 55.5%* | i | 36.0%* | 107.0* | 0.136*
COc1ccc(-c2cc(=O)n(-c3ccc([N+](=O)[O-])cc3)[nH]2)cc1 | -11.1 | i | i | i | i | i | i | i | . | .
